{"data": "Experimental data gathered from unrelated publications", "Tspo": "Translocator protein (Tspo, Rattus norvegicus, UniProt P16257)", "ADRA1A": "Alpha-1A adrenergic receptor (ADRA1A, Homo sapiens, UniProt P35348)", "HRH2": "Histamine H2 receptor (HRH2, Homo sapiens, UniProt P25021)", "note": "Lines come from different studies, so protocols differ."}
{"target": "Amine oxidase [flavin-containing] A (MAOA, Homo sapiens, UniProt P21397)", "test": "enzyme activity, inhibitor", "Ki": "38600 nM", "Structure (SMILES)": "O=C(O)c1cc(O)c2c(c1)C(=O)c1cc(O)cc(O)c1C2=O"}
{"target": "Tspo", "test": "ligand displacement, radioligand", "Ki": "> 10000 nM", "Structure (SMILES)": "CNC(=O)[C@@]12C[C@@H]1[C@@H](n1cnc3c(NC)nc(C#Cc4ccc(Br)s4)nc31)[C@H](O)[C@@H]2O"}
{"target": "ADRA1A", "test": "cell-free assay, radioligand", "Ki": "> 10000 nM", "Structure (SMILES)": "CCCCN1CCC(COC(=O)c2ccc(N)c(OCF)c2)CC1"}
{"target": "Peroxisome proliferator-activated receptor delta (PPARD, Homo sapiens, UniProt Q03181)", "test": "cell-free assay", "Ki": "26200 nM", "Structure (SMILES)": "Cc1c(C)c2c(c(C)c1O)CCC(C)(COc1ccc(CC3SC(=O)NC3=O)cc1)O2 (stereo not shown)"}
{"target": "ADRA1A", "test": "ligand displacement, radioligand", "Ki": "15.9 nM", "Structure (SMILES)": "COc1ccc2c(c1)C(=O)N(CCN1CCN(c3ccccc3OC)CC1)C2"}
{"target": "Tspo", "test": "ligand displacement, radioligand", "Ki": "> 10000 nM", "Structure (SMILES)": "CCCCC(=O)[C@@]12C[C@@H]1[C@@H](n1ccc3c(NC)nc(C#Cc4ccc(Cl)s4)nc31)[C@H](O)[C@@H]2O"}
{"target": "ADRA1A", "test": "ligand displacement, radioligand", "Ki": "867 nM", "Structure (SMILES)": "O=C1c2ccccc2CCCN1CCCCN1CCN(c2ccccn2)CC1"}
{"target": "Receptor-interacting serine/threonine-protein kinase 2 (RIPK2, Homo sapiens, UniProt O43353)", "test": "enzyme activity, inhibitor", "Ki": "95 nM", "Structure (SMILES)": "CN1CC(Oc2cnc(C#N)cc2-c2ccn3nc(NC(=O)C4CC4)cc3c2)C1"}
{"target": "ADRA1A", "test": "ligand displacement, radioligand", "Ki": "0.18 nM", "Structure (SMILES)": "COc1cccc(OC)c1OCCNCC1COc2ccccc2O1 (stereo not shown)"}
{"target": "Tspo", "test": "ligand displacement, radioligand", "Ki": "> 10000 nM", "Structure (SMILES)": "CNC(=O)[C@@]12C[C@@H]1[C@@H](n1cnc3c(NC)nc(C#Cc4ccc(F)c(F)c4)nc31)[C@H](O)[C@@H]2O"}
{"target": "Cathepsin S (CTSS, Homo sapiens, UniProt P25774)", "test": "enzyme activity, inhibitor, fluorescence", "setting": "with preincubation", "Ki": "0.13 nM", "Structure (SMILES)": "CC[C@H](NC(=O)[C@H](CS(=O)(=O)CC1CC1)N[C@@H](c1ccc(F)cc1)C(F)(F)F)C(=O)C(=O)NC1CC1"}
{"target": "HRH2", "test": "ligand displacement, radioligand", "Ki": "680 nM", "Structure (SMILES)": "Cc1nc2cc(OCCCCN3CCN(c4cccc(Cl)c4Cl)CC3)ccc2s1"}
{"target": "Tspo", "test": "ligand displacement, radioligand", "Ki": "> 10000 nM", "Structure (SMILES)": "O[C@@H]1[C@H](O)[C@@H]2C[C@@H]2[C@H]1n1cnc2c(NCc3cccc(Cl)c3)ncnc21"}
{"target": "HRH2", "test": "ligand displacement, radioligand", "Ki": "2100 nM", "Structure (SMILES)": "CCc1nc2cc(OCCCCN3CCC(c4cccc(Cl)c4Cl)CC3)ccc2s1"}
{"target": "Tspo", "test": "ligand displacement, radioligand", "Ki": "> 10000 nM", "Structure (SMILES)": "CCNc1nc(C#Cc2ccccc2)nc2c1ncn2[C@H]1[C@H](O)[C@H](O)[C@@H]2C[C@@H]21"}
{"target": "ADRA1A", "test": "ligand displacement, radioligand", "Ki": "555 nM", "Structure (SMILES)": "O=C1c2ccccc2CCN1CCCCN1CCN(c2ccccn2)CC1"}
